This is a sample that favours compounds with a hit; in the whole collection about 4% have one here.
UPR XBP1 act = activators of adaptive XBP1 UPR arm, primary screen, cell-based, CHO-XBP1 luciferase reporter, luminescence, uHTS; IRE1-XBP1 UPR activation; percent of tunicamycin response, DMSO as zero; activation, % at 20 µM; hit rate 0.33% among 330,000;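 active means versus positive control, 20 µM dose yields 30% or more activation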;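 further: 100% = tunicamycin at 10 µg/mL and 0% = DMSO only wells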
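Material: CHO-XBP1 cells stably carrying IRE1-XBP1-driven luciferase reporter | Medium: F12 with 10% serum | Compound dosing: 20 µM single concentration, DMSO 1% | Incubation: Overnight seeding at 37 °C, 6 h compound treatment at 37 °C | Detection: Steady-Glo luminescence read | Read-out basis: % activation of reporter signal versus tunicamycin and DMSO controls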
Mdm2 MdmX PPI = inhibitors of human Mdm2-MdmX association, primary screen, cell-based, luminescence, split luciferase, SaOS-2, uHTS. hit rate 3% among 330,000. Protein Mdm4 (Homo sapiens) + E3 ubiquitin-protein ligase Mdm2 (Homo sapiens), …. SaOS-2 split-luciferase Mdm2/MdmX complementation. inhibition, % at 8 µM;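 active means inhibition of at least 50% at 8 µM in the primary screen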
Target sequence (O15151 whole entry, looked up): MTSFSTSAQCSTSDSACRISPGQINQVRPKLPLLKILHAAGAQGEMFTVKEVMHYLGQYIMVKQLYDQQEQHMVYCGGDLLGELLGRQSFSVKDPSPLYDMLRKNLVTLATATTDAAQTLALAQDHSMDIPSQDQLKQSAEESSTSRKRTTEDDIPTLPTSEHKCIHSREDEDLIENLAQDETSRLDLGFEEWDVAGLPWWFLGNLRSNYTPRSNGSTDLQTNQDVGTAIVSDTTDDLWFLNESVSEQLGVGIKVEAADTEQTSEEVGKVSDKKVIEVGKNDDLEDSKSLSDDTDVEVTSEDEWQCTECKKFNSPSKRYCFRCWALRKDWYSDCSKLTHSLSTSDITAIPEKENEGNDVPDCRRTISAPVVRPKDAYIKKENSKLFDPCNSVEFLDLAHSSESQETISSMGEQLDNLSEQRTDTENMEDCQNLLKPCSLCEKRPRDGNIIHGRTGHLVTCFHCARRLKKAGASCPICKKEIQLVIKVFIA
Target sequence (Q00987 whole entry, looked up): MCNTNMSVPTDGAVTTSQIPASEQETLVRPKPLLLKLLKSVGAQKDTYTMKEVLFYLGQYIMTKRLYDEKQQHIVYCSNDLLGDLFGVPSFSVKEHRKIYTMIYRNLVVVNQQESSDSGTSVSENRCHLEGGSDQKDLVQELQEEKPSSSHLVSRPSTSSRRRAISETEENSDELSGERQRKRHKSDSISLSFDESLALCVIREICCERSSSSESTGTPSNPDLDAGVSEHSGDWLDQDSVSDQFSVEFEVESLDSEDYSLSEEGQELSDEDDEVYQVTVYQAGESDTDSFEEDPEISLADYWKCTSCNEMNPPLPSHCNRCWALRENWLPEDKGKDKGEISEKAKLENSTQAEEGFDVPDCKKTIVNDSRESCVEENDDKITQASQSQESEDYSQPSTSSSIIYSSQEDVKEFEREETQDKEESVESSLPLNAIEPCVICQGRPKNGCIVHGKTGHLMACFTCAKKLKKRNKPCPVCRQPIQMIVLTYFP
ABHD5-PLIN5 inh = ABHD5-PLIN5 interaction inhibitors, primary screen, cell lysate, split luciferase complementation, luminescence. inhibition, % at 4 µM. Split G. princeps luciferase complementation, 4 h. Perilipin-5 (Homo sapiens) + 1-acylglycerol-3-phosphate O-acyltransferase ABHD5 (Homo …. hit rate 0.78% among 360,000. AID 602281, 2012;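 active means inhibition above the mean inhibition across every tested compound plus 3 SD, cut at about 22% in these data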;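 further: 0% = DMSO only wells and the 100% control is not disclosed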
UPR CHOP act = activators of apoptotic CHOP UPR arm, primary screen, cell-based, CHO-CHOP luciferase reporter, luminescence, uHTS. UPR activation; percent of tunicamycin response over DMSO baseline. hit rate 0.34% among 330,000. activation, % at 10 µM;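 active means at 10 µM dose, activation of 40% or more, normalized to positive control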;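 further: 100% = tunicamycin at 10 µg/mL and 0% = DMSO alone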
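Test system: CHO CHOP reporter cells. Input: 500 CHO-CHOP cells per well. Medium: F12 with 10% FBS. Technique: luciferase luminescence. Measure: percent activation relative to tunicamycin control. Dosing: 10 µM compound, 0.5% DMSO. Timing: 16-18 h cell attachment, then 6 h compound exposure, 37 °C.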
Exocytosis inh = LAMP-1 surface exposure blockers, TALL-104 cells – cell-based, flow cytometry, MLPCN library, primary screen; TALL-104 LAMP-1 surface exposure; cells stimulated with thapsigargin and PMA; inhibition, % at 10 µM; hit rate 0.66% among 360,000; AID 651702, 2012;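 active means inhibition above about 55%, limit read from the data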
Mdm2-MdmX conf = Mdm2-MdmX complex disruptors, retested hits, confirmation, luminescence, single concentration; shares compounds with Mdm2 MdmX PPI; Mdm2-MdmX binding, luminescent assay; inhibition, % at 8 µM; hit rate 55% among 10,000; AID 489028, 2010; in the data active means inhibition above about 40%
FLuc counter = full-length luciferase signal inhibition, confirmation, counter-screen for Mdm2/MdmX interaction inhibitor project, cell-based, single concentration, SaOS-2; shares compounds with Mdm2 MdmX PPI; SaOS-2 full-length luciferase counterscreen, luminescence; inhibition, % at 8 µM; hit rate 77% among 6,200;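 active means mean inhibition at 8 µM reaching about 37%, which flags the compound as non-specific, limit read from the data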;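 further: p53-null SaOS-2 cells with luciferase driven by a doxycycline-inducible promoter; compound on cells about two nights before reading with doxycycline added after day one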
* hit, by the source's call; x = not tested or not shown.

SMILES	UPR XBP1 act	Mdm2 MdmX PPI	ABHD5-PLIN5 inh	UPR CHOP act	Exocytosis inh	Mdm2-MdmX conf	FLuc counter
Cc1cccc(C)c1NC(=O)COC(=O)c1cccc2c1C(=O)c1ccccc1C2=O	1	59*	-6	1	-4	35	77*
CCC(NC(=S)NCc1ccc(F)cc1)c1ccc(C(C)C)cc1 (configuration not stated)	-3	76*	-8	0	6	23	x
COc1ccc(NC(=O)CN2C(=O)NC(c3ccccc3)(c3ccccc3)C2=O)cc1	0	15	-3	17	7	x	x
Cc1ccc(N(CCC#N)C(=O)CCl)cc1C	-5	100*	4	4	-3	100*	57*
CCOc1ccc(CCN2C(=O)C(=O)N([C@@H](CC(C)C)CN3CCC[C@@H]3CN3C(=O)C(=O)NC[C@@H]3CC(C)C)C[C@@H]2Cc2ccccc2)cc1	x	x	4	x	5	x	x
O=C(CSc1nnc(Cn2c(=O)sc3ccccc32)n1-c1ccccc1)N1CCCC1	-1	-7	-7	2	-1	x	x
Cc1cc(NC(=O)COC(=O)c2ccccc2O)no1	0	-8	3	4	13	x	x
O=C(c1ccccc1Cl)N1N=C(c2ccc(Br)cc2)CC1c1nc2ccccc2[nH]1 (configuration not stated)	2	71*	-6	5	3	50*	90*
CC(=O)Nc1sc(-c2ccc(Cl)cc2)nc1-c1ccccc1	1	13	8	2	5	x	x
Cn1nnnc1SCC(=O)N1CCN(S(=O)(=O)c2ccc(Cl)cc2)CC1	0	70*	-6	0	0	-8	x
Cn1c(=O)c(C(=O)COC(=O)c2cc(C(F)(F)F)nc3c(C(F)(F)F)cccc23)c(N)n(CC2CC2)c1=O	17	77*	x	4	x	3	x
CC[C@H](C)[C@H]1CNC(=S)N1CC1CCN(CCCC2CCCC2)CC1	x	x	-1	x	1	x	x
O=C(C1=C[C@H](c2ccc(C(F)(F)F)cc2)C[C@H](OCCCCO)O1)N1CCN(Cc2ccccc2)CC1	-3	30	11	-1	6	x	x
CC1=CC(=Nc2c(C)n(C)n(-c3ccccc3)c2=O)C=C(C)C1=O	-3	77*	-1	2	1	26	x
CCc1ccc(NC(=O)c2ccc3c(c2)C(=O)N(CCOC)C3Nc2ccc(CC)cc2)cc1 (configuration not stated)	30	81*	-11	28	1	40*	99*
COc1cccc(NC(=O)CSc2nc3c(sc4ccccc43)c(=O)n2CCCN2CCCC2)c1	5	89*	12	6	4	26	x
CC(Oc1ccc(Br)cc1)C(=O)Nc1nc(-c2ccccn2)cs1 (configuration not stated)	3	80*	-10	4	7	71*	35
CCc1ccc2nc(N3CCN(C(=O)C(C)(C)C)CC3)sc2c1	1	-16	-2	6	18	x	x
CCOc1ccc(-n2c(SCC(=O)Nc3cc(C)on3)nc3c([nH]c4ccccc43)c2=O)cc1	1	8	-3	0	-2	x	x
Nc1nonc1-n1nnc(C(=O)N/N=C/c2ccc(OCc3ccc(F)cc3)cc2)c1COc1ccccc1	17	53*	-12	6	0	16	x
CN(CCOc1ccc(Cl)cc1)C(=O)CN1C(=O)NC2(CCCC2)C1=O	-2	9	-8	-2	0	x	x
CCOC(=O)C1C(c2ccccc2)C(C(=O)OCC)C1c1ccccc1 (configuration not stated)	-5	13	5	1	4	x	x
CCN(CC)CCNC(=O)c1ccc2c(c1NCCO)C(=O)c1ccccc1C2=O	-7	91*	-5	5	13	84*	4
CCOC(=O)c1c(NC(=O)c2cccs2)sc2c1CCCC2	-2	-3	-1	0	7	x	x
c1ccc2c(Nc3ccc4c(c3)OCCO4)c3c(nc2c1)CCCC3	-3	70*	5	0	-2	59*	85*
SMILES	UPR XBP1 act	Mdm2 MdmX PPI	ABHD5-PLIN5 inh	UPR CHOP act	Exocytosis inh	Mdm2-MdmX conf	FLuc counter
Cc1cc(C(=O)c2ccccc2)c(NC(=O)CN2CCOCC2)s1	-1	3	4	-2	2	x	x
COc1ccc(Nc2nc(-c3cccc(OC)c3O)nc3ccccc23)cc1	22	37	-2	2	27	x	x
Cc1cccc(N2CCN(C(=O)c3ccc(CS(=O)(=O)c4ccccc4C)o3)CC2C)c1 (configuration not stated)	20	65*	5	4	5	52*	82*
O=C(O/N=C\c1ccc(N2CCCCC2)c([N+](=O)[O-])c1)c1ccc(Cl)cc1Cl	-3	9	-4	0	1	x	x
NNC(=O)CNC(c1ccccc1)c1cc(Br)ccc1NC(=O)c1cccc(Cl)c1 (configuration not stated)	-4	3	-7	3	-2	x	x
COc1ccc2[nH]c3c4c(ccc3c2c1)C(=O)C=CC4=O	-12	75*	13	-6	-3	80*	2
CCOC(=O)c1c(NC(=O)C2C3C=CC(C3)C2C(=O)O)sc2c1CCC(C)C2 (configuration not stated)	0	7	-3	1	8	x	x
Cc1cc(C)n2nc(N)c(N=Nc3ccccc3)c2n1	1	18	-8	1	-8	x	x
COc1ccc(C2c3c(ncn(CCN4CCOCC4)c3=N)Oc3ccc4ccccc4c32)cc1OC (configuration not stated)	2	64*	12	3	0	38	59*
CCN1CCCC1CNC(=O)C1CCN(Cc2nc(-c3cccc(Br)c3)oc2C)CC1 (configuration not stated)	0	84*	7	1	5	100*	4
Cc1cc(=O)n2c3ccccc3n(CC(O)CN3CCC(C)CC3)c2c1C#N (configuration not stated)	x	x	5	x	1	x	x
CC(=O)N(C)c1ccc(OCC(O)Cn2c3ccc(Cl)cc3c3cc(Cl)ccc32)cc1 (configuration not stated)	20	82*	20	8	8	45*	54*
